Screening data from PubChem BioAssay.
TPT1 inh: Candida albicans TPT1 enzyme inhibitors, primary screen, biochemical, fluorescence polarization | tRNA 2'-phosphotransferase TPT1 (Candida albicans SC5314) | recombinant caTPT1, FP RNA substrate dephosphorylation | inhibition, % at 5 µM | 300,000 compounds, 0.81% hits | AID 1962, 2009;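 active = inhibition above the mean of all tested compounds plus 3 SD, set per screening campaign, cut at about 24% in these data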
CSN deneddyl inh: inhibitors of CSN-mediated cullin deneddylation, primary screen, biochemical, fluorescence polarization, uHTS | COP9 signalosome complex subunit 5 (Homo sapiens), Q92905 | Purified CSN, SCF-Nedd8-OG deneddylation | inhibition, % at 12.5 µM | 360,000 compounds, 0.38% hits | AID 651999, 2013;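 active = pattern-corrected inhibition above about 35%, with an unprinted fluorescence ratio check between 0.5 and 1.5, limit read from the data, passing the limit was not always enough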
Target sequence (Q92905 whole entry, looked up, one chain of several): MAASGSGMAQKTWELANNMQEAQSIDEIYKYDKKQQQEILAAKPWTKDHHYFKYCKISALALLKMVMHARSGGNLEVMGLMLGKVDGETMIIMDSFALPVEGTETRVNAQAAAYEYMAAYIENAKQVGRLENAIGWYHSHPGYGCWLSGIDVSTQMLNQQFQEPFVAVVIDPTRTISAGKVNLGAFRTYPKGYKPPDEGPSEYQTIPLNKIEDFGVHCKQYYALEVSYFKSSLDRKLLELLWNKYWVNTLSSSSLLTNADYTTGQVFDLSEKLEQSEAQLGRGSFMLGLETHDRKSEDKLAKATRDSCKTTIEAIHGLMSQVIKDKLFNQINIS
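Assay system: Purified human Csn5 enzyme expressed in HEK293T cells | Amount: Enzyme 0.24 nM | Measured by: Fluorescence polarization readout | Medium: Tris/NaCl/DTT buffer, pH 7.5 | Compound dosing: One concentration, 12.5 µM, 0.25% DMSO | Times: 90 min incubation of compound, enzyme and substrate at room temperature | Control set: no-enzyme wells high, enzyme-with-substrate wells low | Read-out: % inhibition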
Rpn11 block: Rpn11 (PSMD14) deubiquitinase inhibitors, primary screen, biochemical, fluorescence polarization, uHTS; 26S proteasome non-ATPase regulatory subunit 14 (Homo sapiens), O00487; human 26S proteasome, Ub4-pepOG fluorescence polarization; 20S core pre-blocked with epoxomicin; inhibition, % at 20 µM; 360,000 compounds, 0.59% hits;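 active = inhibition at 20 µM, scaled to each plate's controls, above about 33%, limit read from the data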
HNF4A DNA FP: change in binding of human HNF4A to DNA, primary screen, biochemical, fluorescence polarization, FITC-DNA. Hepatocyte nuclear factor 4-alpha (Homo sapiens), P41235. 1 h. activity change, % at 10 µM. 360,000 compounds, 0.3% hits; in the data active = activity change above about 30%, passing the limit was not always enough
SENP1 inh: human SENP1 catalytic domain inhibitors, primary screen, biochemical, FRET, uHTS; Sentrin-specific protease 1 (Homo sapiens), Q9P0U3; recombinant SENP1 catalytic domain, CyPet-SUMO1-YPet FRET cleavage; inhibition, % at 10 µM; 360,000 compounds, 0.21% hits;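 active = inhibition at least 30% at 10 µM, raw YFP signal under a set limit, fluorescence ratio 0.5 to 1.5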
Target sequence (Q9P0U3 419-644 limits assumed): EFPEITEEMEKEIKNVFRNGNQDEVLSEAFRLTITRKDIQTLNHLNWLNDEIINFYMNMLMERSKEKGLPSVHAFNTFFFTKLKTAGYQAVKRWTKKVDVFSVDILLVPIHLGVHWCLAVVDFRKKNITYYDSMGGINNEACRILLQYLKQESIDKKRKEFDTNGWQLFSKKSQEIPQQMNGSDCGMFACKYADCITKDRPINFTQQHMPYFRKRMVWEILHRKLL
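Compound: 10 µM single point, 0.5% DMSO; Test system: hSENP1 catalytic domain, recombinant; Timing: 50 min reaction at room temperature; Technique: FRET, CFP and YFP emission; Control set: no-enzyme wells low, DMSO-plus-enzyme wells high control.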
ATG4B inh: ATG4B protease inhibitors, primary screen, biochemical, fluorescence, uHTS | Cysteine protease ATG4B (Homo sapiens), Q9Y4P1 | ATG4B cleavage of LC3-PLA2, NBD-HPC fluorescence, 1 h | inhibition, % at 8.33 µM | 340,000 compounds, 0.51% hits
caTPT1 confirm: Candida albicans TPT1 inhibitors, confirmation, biochemical, fluorescence polarization, triplicate. 2,400 compounds, 74% hits. inhibition, % at 5 µM. recombinant caTPT1, RNase T1 coupled. AID 2149, 2009. shares compounds with TPT1 inh;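 active = inhibition above the primary screen limit, the mean inhibition of all tested compounds plus 3 SD, cut at about 25% in these data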
RNase T1 counter: RNase T1 inhibitors, counter-screen for TPT1 inhibitor project, biochemical, fluorescence polarization; shares compounds with TPT1 inh; RNase T1 cleavage, 1536-well; inhibition, % at 5 µM; 2,400 compounds, 83% hits; AID 2153, 2009;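 active = inhibition above the solvent-only control well mean plus 3 SD, limit set per screening run, cut at about 23% in these data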;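 also: inhibitors block cleavage so intact labeled substrate keeps polarization high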
ATG4B conf: ATG4B protease inhibitors, retest, confirmation, biochemical, fluorescence, single concentration; inhibition, % at 8.33 µM; AID 504757, 2011; shares compounds with ATG4B inh; 320 compounds, 92% hits; ATG4B protease fluorescent substrate cleavage assay; in the data active = inhibition above about 39%
PLA2 counter: PLA2 enzyme inhibition, counter-screen for ATG4B inhibitor project, biochemical, single concentration, uHTS hits | shares compounds with ATG4B inh | purified PLA2, NBD-C6-HPC fluorescence, 45 min | inhibition, % at 8.33 µM | 1,600 compounds, 66% hits | AID 588402, 2011; in the data active = inhibition above about 50%
Rpn11 confirm: Rpn11 (PSMD14) deubiquitinase inhibitors, confirmation, biochemical, fluorescence polarization, single concentration; purified human 26S proteasome, Ub4-pepOG fluorescence polarization; proteasome pretreated with epoxomicin; 1,900 compounds, 29% hits; inhibition, % at 20 µM; shares compounds with Rpn11 block
MMP-2 inh: MMP-2 enzyme inhibition, confirmation, counter-screen for RPN11 inhibitor project, biochemical, fluorescence, single concentration; shares compounds with Rpn11 block; recombinant MMP-2, FRET peptide cleavage fluorescence; inhibition, % at 20 µM; 1,900 compounds, 4% hits; AID 602330, 2012;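 also: human MMP-2 activated beforehand with APMA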
Thrombin FP: bovine thrombin protease inhibition, confirmation, counter-screen for Rpn11 inhibitor project, biochemical, fluorescence polarization, single concentration; shares compounds with Rpn11 block; bovine thrombin cleavage of Ub4-pepOG; inhibition, % at 20 µM; 1,900 compounds, 13% hits;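 active = mean inhibition at least 40% at 20 µM, or signal 3 deviations below plate average, so some actives read negative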
Hits are given with their value; – = inactive; · = no result given. Shown are actives, neighbours in structure and some others; about 2% of the full set was active somewhere. Rule as the data show it, unless noted: active = inhibition above about 40%; inactive = the rest.

SMILES	TPT1 inh	CSN deneddyl inh	Rpn11 block	HNF4A DNA FP	SENP1 inh	ATG4B inh	caTPT1 confirm	RNase T1 counter	Rpn11 confirm	MMP-2 inh	Thrombin FP	others
Oc1ccc(N=Nc2nc(-c3ccccc3)c(-c3ccccc3)[nH]2)cc1	31	–	55	–	39	48	42	55	–	–	–	ATG4B conf=67;PLA2 counter=–
Cc1[nH]n(-c2ccccc2)c(=O)c1C=Nc1ccc2[nH]c(=O)[nH]c2c1	–	–	–	–	–	–	·	·	·	·	·
Cc1cccc(NC(=O)CCc2nc3sc4c(c3c(=O)[nH]2)CCCC4)n1	–	–	–	–	–	–	·	·	·	·	·
Cc1ccccc1Nc1cccc2nonc12	37	–	40	–	–	–	42	54	–	–	–
CC1CCCN(S(=O)(=O)c2ccc(Cl)s2)C1 (stereo not given)	–	–	–	–	–	–	·	·	·	·	·
COC(=O)c1c(-c2cccnc2)csc1NC(=O)c1cc(C)on1	44	–	76	–	–	–	50	66	53	–	–
COc1ccc(CCn2c(O)c(C=Nc3cccc(F)c3)c(=O)[nH]c2=O)cc1OC	–	–	–	–	–	–	·	·	·	·	·
O=c1c(/C=N\NS(=O)(=O)c2ccccc2)coc2ccc(Cl)cc12	–	–	–	–	–	–	·	·	·	·	·
COc1cc(/C=C2\SC(c3ccc(C)cc3)=NC2=O)cc(OC)c1O	48	–	47	–	–	–	67	79	41	–	–
COc1cc(OC)c(OC)cc1/C=C1\Oc2cc(OS(C)(=O)=O)ccc2C1=O	75	55	97	73	–	–	71	78	69	–	–
CCN1C(=O)/C(=C/c2c(C)nn(C)c2C)SC1=S	24	–	38	–	–	–	34	45	–	–	–
Cn1c(CN2CCOCC2)nnc1SCC(N)=O	–	–	–	–	–	–	·	·	·	·	·
CSCC[C@H](NC(=O)C1CCN(S(=O)(=O)c2ccc(C)cc2)CC1)C(=O)NC1CCS(=O)(=O)C1 (stereo not given in full)	–	–	–	–	–	–	·	·	·	·	·
Cc1ccc(NC(=O)C(C)SCc2nc3sc4c(c3c(=O)[nH]2)CCCC4)nc1 (stereo not given)	26	–	55	–	–	–	37	45	49	–	–
COc1ccccc1CNC(=O)COC(=O)COc1ccccc1F	·	–	–	–	–	–	·	·	·	·	·
O=C(/C=C/c1ccc(Br)cc1)c1ccco1	–	–	–	–	–	–	·	·	·	·	·
O=C(CSc1nc2c(cnn2-c2ccccc2)c(=O)[nH]1)N1CCCCC1	–	–	–	–	–	–	·	·	·	·	·
COc1cc(/C=C2\NC(=S)N(C)C2=O)ccc1O	27	–	73	–	–	–	30	35	54	49	43
O=C1OC(c2cccs2)=N/C1=C\c1ccc(-c2cccc(Cl)c2)o1	40	–	48	–	–	71	166	171	–	–	–	ATG4B conf=55;PLA2 counter=–
CCCCn1c(O)c(/C=C2\C=Nc3ccccc32)c(=O)[nH]c1=O	30	–	42	–	–	–	33	43	51	–	–
Cc1cc(C)c(OCC(=O)Nc2nnc(C3CC3)s2)c(C)c1	·	–	–	–	–	–	·	·	·	·	·
COc1cc(/C=C2/C(=N)N3C(=NC2=O)SN=C3S(C)(=O)=O)ccc1OC(=O)c1ccco1	25	–	69	51	–	–	32	36	67	–	–
COc1ccc(F)cc1S(=O)(=O)Nc1ccncc1	–	–	–	–	–	–	·	·	·	·	·
O=c1/c(=C\c2ccc(O)cc2)sc2n1C(c1ccccc1)C(c1ccccc1)=NN=2 (stereo not given)	62	–	81	41	–	–	65	76	95	–	86
CC1CCC(N(C)C(=O)CN2C(=O)NC(c3ccccc3)(c3ccccc3)C2=O)CC1 (stereo not given)	·	–	–	–	–	·	·	·	·	·	·
Cc1ccc(C(=O)/C=C/c2ccc(-c3ccc(C)cc3)o2)cc1	39	–	43	–	–	–	72	79	–	–	–
COc1ccc2c(c1)C(c1cccs1)=NNC(c1ccncc1)=N2	–	–	–	–	–	–	·	·	·	·	·
O=c1cc(Cl)[nH]c(=O)n1CCNc1ncc(C(F)(F)F)cc1Cl	74	37	82	50	–	–	72	85	99	–	87
Cc1onc(-c2ccccc2)c1C(=O)OCc1nnc(-c2ccccc2)o1	–	–	–	–	–	–	·	·	·	·	·
Cc1cc(=O)[nH]c(N/N=C/c2c(O)n(-c3ccccc3)c(=O)c3ccccc23)n1	36	–	66	–	–	–	32	39	43	–	–
